From PMC11143505 (Acta Pharmaceutica Sinica. B, 2024)

Legend:
healthy C57 mice = experiment: Biosafety in healthy mice; format: in vivo; settings: 2 weeks daily; for blood cell counts: n = 5 or 6
Summary of the method: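 Body weight was recorded every 2 days. After two weeks, blood was collected and blood cell counts were run on an automated veterinary haematology analyser.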

diabetic mice = experiment: Long-term efficacy in diabetic mice; format: in vivo; settings: for kidney Masson staining, amount of collagen fiber / kidney PAS staining: Day 14; for kidney H&E pathological features: Day 14, insulin 1 mg/kg, di-PEGylated insulin 3 mg/kg
Summary of the method: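 Diabetes was induced in C57BL/6 mice with STZ 50 mg/kg i.p. in 0.1 mol/L citrate pH 4.5 on 5 consecutive days; only mice with fasting glucose >16.7 mmol/L at 2 weeks were used. […] Serum glycated protein, CREA and BUN were measured by kit on Days 7 and 14. Day-14 kidneys were stained with H&E, PAS and Masson (200×). Dunnett-corrected ANOVA.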

In vitro stability = format: physicochemical; settings: 1 mg/mL in PBS pH 7.4, 37 °C, 100 rpm, 80 h
[1] = Absorption and urine excretion of Cy7-labeled samples; format: in vivo, mice; settings: s.c., n = 3; for time at which fluorescence at the injected site was undetectable: live imaging
Dynamic light scattering = format: physicochemical; settings: DLS in PBS, average of three measurements
healthy C57BL/6 mice = experiment: Hypoglycemia effect in fasted healthy mice; format: in vivo; settings: for number of mice died from hypoglycemia / dose at which mice started to suffer from notable hypoglycemia: n = 6
Summary of the method: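 Tail-vein glucose was read by glucose meter at 30 min and 1–6 h. Hypoglycaemic effect was the area above the glycaemic curve and below 3.3 mmol/L. Survival was recorded at 10 U/kg. One-way ANOVA with Tukey test.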

[2] = test system: STZ-induced diabetic mice; experiment: Glycemic control in STZ-induced type 1 diabetic mice with IPGTT; format: in vivo; settings: s.c.; for number of mice experiencing hypoglycemia within 4 h post-injection / time for blood glucose to drop to the normoglycemic range: n = 6; for time for blood glucose to drop to the normoglycemic range: fasted STZ diabetic mice; for response to the first glucose challenge (IPGTT): glucose 2 g/kg i.p. at 4.5 h
insulin receptor = insulin receptor (Mus musculus, UniProt P15208); experiment: Cell-based insulin receptor activation assay; settings: C2C12 cells, phospho-AKT (Ser473) HTRF; relative to native insulin = 100%
Chain of insulin receptor (P15208 28-748 limits assumed): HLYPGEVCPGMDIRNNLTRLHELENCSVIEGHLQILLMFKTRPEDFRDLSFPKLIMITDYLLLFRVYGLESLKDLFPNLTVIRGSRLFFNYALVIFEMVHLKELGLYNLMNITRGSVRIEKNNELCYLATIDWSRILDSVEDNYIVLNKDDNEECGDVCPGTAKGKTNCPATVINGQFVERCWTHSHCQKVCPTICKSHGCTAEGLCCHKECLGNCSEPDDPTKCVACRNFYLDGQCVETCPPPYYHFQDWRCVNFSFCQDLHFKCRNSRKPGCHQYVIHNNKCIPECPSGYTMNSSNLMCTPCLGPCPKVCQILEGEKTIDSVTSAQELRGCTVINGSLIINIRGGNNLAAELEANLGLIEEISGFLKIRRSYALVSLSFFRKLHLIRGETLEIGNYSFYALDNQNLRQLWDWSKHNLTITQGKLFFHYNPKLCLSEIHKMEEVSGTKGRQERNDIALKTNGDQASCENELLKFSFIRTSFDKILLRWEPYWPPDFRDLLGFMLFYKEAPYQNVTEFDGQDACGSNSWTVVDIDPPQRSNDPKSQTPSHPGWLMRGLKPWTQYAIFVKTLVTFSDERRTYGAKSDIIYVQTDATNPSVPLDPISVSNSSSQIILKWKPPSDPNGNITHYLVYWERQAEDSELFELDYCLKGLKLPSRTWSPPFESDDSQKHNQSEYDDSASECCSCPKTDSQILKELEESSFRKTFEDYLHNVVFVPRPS
Chain of insulin receptor (P15208 753-1372 partner limits assumed): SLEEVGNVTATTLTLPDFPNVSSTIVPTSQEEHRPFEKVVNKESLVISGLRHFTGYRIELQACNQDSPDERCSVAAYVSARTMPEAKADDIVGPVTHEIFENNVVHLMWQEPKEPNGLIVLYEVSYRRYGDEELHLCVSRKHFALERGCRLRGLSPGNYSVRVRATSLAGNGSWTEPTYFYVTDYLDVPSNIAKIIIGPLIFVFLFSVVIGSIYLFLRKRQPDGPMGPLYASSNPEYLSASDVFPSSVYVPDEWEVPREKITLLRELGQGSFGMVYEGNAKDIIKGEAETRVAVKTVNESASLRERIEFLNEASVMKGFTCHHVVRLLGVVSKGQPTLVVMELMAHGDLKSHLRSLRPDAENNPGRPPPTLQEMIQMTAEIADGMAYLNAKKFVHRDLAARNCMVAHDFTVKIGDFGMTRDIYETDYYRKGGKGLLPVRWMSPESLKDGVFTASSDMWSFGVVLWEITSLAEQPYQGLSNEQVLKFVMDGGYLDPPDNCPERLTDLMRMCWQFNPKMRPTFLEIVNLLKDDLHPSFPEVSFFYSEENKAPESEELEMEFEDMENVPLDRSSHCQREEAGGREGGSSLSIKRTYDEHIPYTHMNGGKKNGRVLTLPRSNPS

Pharmacokinetics = format: in vivo, mice; settings: n = 5; for delay of time to peak concentration: compared with insulin
[3] = diabetic mice, Iso-insulin ELISA

di-PEGylated insulin: insulin conjugated with two PEG chains (MW 5000) at Lys B29 and Gly A1
blood cell counts (healthy C57 mice): no noticeable change | glycated serum protein (GSP) level (diabetic mice; 2-week treatment, 3 mg/kg daily, n = 6): markedly reduced | kidney Masson staining, amount of collagen fiber (diabetic mice): decreased | kidney PAS staining (diabetic mice): preserved glomerular basement membrane | kidney H&E pathological features (diabetic mice): somewhat attenuated | change in transmittance after the assay (In vitro stability): less than 2% | time at which urine fluorescence signals could still be detected ([1]; Cy7 0.1 mg/kg): 12 h | time at which fluorescence at the injected site was undetectable [1]: 4 h | hydrodynamic size (Dynamic light scattering): 8.3 ± 1.1 nm | hypoglycemia in healthy mice (healthy C57BL/6 mice; s.c., 10 U/kg, fasted healthy mice, n = 6, threshold 3.3 mmol/L): didn't suffer from hypoglycemia | number of mice experiencing hypoglycemia within 4 h post-injection ([2]; 5 U/kg, STZ diabetic mice): no mice | duration of blood glucose management after a single dose ([2]; 15 U/kg, STZ diabetic mice, three IPGTT 2 g/kg): over 13 h | Emax (insulin receptor): 63.5% | time at which serum concentration was still detected (Pharmacokinetics; [3]): 12 h | delay of time to peak concentration (Pharmacokinetics; [3]): approximately 1 h

insulin: Recombinant human insulin (26 U/mg) from Tonghua Dongbao Pharmaceutical [reference compound]
inflammatory cell infiltration in the skin at the injection site (healthy C57 mice; H&E): No significant inflammatory cell infiltration | blood cell counts (healthy C57 mice): no noticeable change | kidney Masson staining, amount of collagen fiber (diabetic mice): decreased | kidney PAS staining (diabetic mice): thicker glomerular basement membrane and incomplete brush border | kidney H&E pathological features (diabetic mice): somewhat attenuated | fluorescence retention rate at the injected site ([1]; 4 h post-injection): 50% | time of maximum urine fluorescence signal ([1]; Cy7 0.1 mg/kg, IVIS imaging of urine): 2 h | time at which urine fluorescence was close to the background value ([1]; Cy7 0.1 mg/kg): 4 h | hydrodynamic size (Dynamic light scattering): 4.1 ± 0.2 nm | number of mice died from hypoglycemia (healthy C57BL/6 mice; s.c., 10 U/kg, healthy mice): 4 | dose at which mice started to suffer from notable hypoglycemia (healthy C57BL/6 mice; s.c., fasted healthy mice): 2 U/kg | number of mice experiencing hypoglycemia within 4 h post-injection ([2]; 5 U/kg, STZ diabetic mice): 5 | time for blood glucose to drop to the normoglycemic range ([2]; 5 U/kg): ≤ 30 min | response to the first glucose challenge (IPGTT) ([2]; 5 U/kg): didn't show any efficacy in lowering blood glucose | Emax (insulin receptor): 100% | time at which serum concentration was essentially undetectable (Pharmacokinetics; healthy mice, insulin ELISA): 4 h

mono-PEGylated insulin: insulin conjugated with one PEG chain (MW 5000) at Lys B29
time at which fluorescence at the injected site was undetectable [1]: 4 h | increase in maximum tolerated dose (healthy C57BL/6 mice; healthy mice, from area under the hypoglycemia line, 10 U/kg vs 1 U/kg insulin): didn't show a significant improvement | number of mice died from hypoglycemia (healthy C57BL/6 mice; s.c., 10 U/kg, healthy mice): 5 | dose at which mice started to suffer from notable hypoglycemia (healthy C57BL/6 mice; s.c., fasted healthy mice): 2 U/kg | number of mice experiencing hypoglycemia within 4 h post-injection ([2]; 5 U/kg, STZ diabetic mice): 4 | time for blood glucose to drop to the normoglycemic range ([2]; 5 U/kg): ≤ 30 min | response to the following two additional IPGTTs ([2]; 5 U/kg, glucose 2 g/kg i.p. at 7.5 and 10.5 h): didn't exhibit glucose-lowering effects | response to the first glucose challenge (IPGTT) ([2]; 5 U/kg): moderate efficacy but failed to lower blood glucose to normoglycemic levels | Emax (insulin receptor): 95.7% | delay of time to peak concentration (Pharmacokinetics; [3]): approximately 1 h
